Assay results from ChEMBL document CHEMBL1782042, “Efficient microwave-assisted synthesis and antitumor activity of novel 4,4'-methylenebis[2-(3-aryl-4,5-dihydro-1H-pyrazol-5-yl)phenols]” (Eur J Med Chem, 2011).

Assays:
HCT-15 = experiment: Anticancer activity against human HCT15 cells after 48 hrs by sulforhodamine B assay; assay type: functional; settings: HCT-15, 48 h
Procedure, shortened: (§1)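 NCI 60-cell-line in vitro screen, second stage: five concentration levels (100, 10, 1.0, 0.1 and 0.01 μM) with 48 h continuous drug exposure. Cell growth was estimated by sulforhodamine B protein staining. GI50 is the drug concentration that gives a 50% reduction in net protein increase relative to control cells over the incubation.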

ACHN = experiment: Cytotoxicity against human ACHN cells; assay type: cell-based
Procedure, shortened: (§2)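 NCI 60 human tumour cell line screen, second stage at five concentrations (100, 10, 1.0, 0.1 and 0.01 μM). Continuous drug exposure for 48 h, with cell growth estimated by sulforhodamine B protein staining. GI50 is the drug concentration giving a 50% reduction in net protein increase relative to control cells over the incubation.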

RPMI-8226 [1] = experiment: Anticancer activity against human RPMI8226 cells after 48 hrs by sulforhodamine B assay; assay type: functional; settings: RPMI-8226, 48 h; procedure, shortened: as §1
SNB-19 [2] = experiment: Anticancer activity against human SNB19 cells after 48 hrs by sulforhodamine B assay; assay type: functional; settings: SNB-19, 48 h; procedure, shortened: as §1
LOX IMVI = experiment: Cytotoxicity against human LOXIMVI cells; assay type: cell-based; procedure, shortened: as §2
MCF7 [3] = experiment: Cytotoxicity against human MCF7 cells; assay type: cell-based; procedure, shortened: as §2
CCRF-CEM = experiment: Anticancer activity against human CCRF-CEM cells after 48 hrs by sulforhodamine B assay; assay type: functional; procedure, shortened: as §1
BT-549 [4] = experiment: Anticancer activity against human BT549 cells after 48 hrs by sulforhodamine B assay; assay type: functional; settings: BT-549, 48 h; procedure, shortened: as §1
HCT-116 = experiment: Anticancer activity against human HCT116 cells after 48 hrs by sulforhodamine B assay; assay type: functional; settings: HCT-116, 48 h; procedure, shortened: as §1
Hs-578T = experiment: Cytotoxicity against human Hs578T cells; assay type: cell-based; procedure, shortened: as §2
K562 = experiment: Anticancer activity against human K562 cells after 48 hrs by sulforhodamine B assay; assay type: functional; settings: K562, 48 h; procedure, shortened: as §1
NCI-H226 = experiment: Cytotoxicity against human NCI-H226 cells; assay type: cell-based; procedure, shortened: as §2
HOP-62 = experiment: Cytotoxicity against human HOP62 cells; assay type: cell-based; procedure, shortened: as §2
SNB-19 [5] = experiment: Cytotoxicity against human SNB19 cells; assay type: cell-based
Procedure, shortened: (§3)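 NCI 60 human tumour cell line screen; five concentration levels (100, 10, 1.0, 0.1 and 0.01 μM), 48 h continuous drug exposure. Cell growth estimated by sulforhodamine B (SRB) protein staining. GI50 taken as the drug concentration giving a 50% reduction in net protein increase relative to control cells over the incubation.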

SW-620 [6] = experiment: Anticancer activity against human SW620 cells after 48 hrs by sulforhodamine B assay; assay type: functional; settings: SW-620, 48 h
Procedure, shortened: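 NCI 60-cell-line screen, second stage. Five concentration levels (100, 10, 1.0, 0.1 and 0.01 μM), 48 h continuous drug exposure. Cell growth was estimated by sulforhodamine B protein staining. GI50 is the concentration giving a 50% reduction in net protein increase relative to control cells over the drug incubation. Compounds entered this stage after an earlier single-dose screen.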

MDA-MB-468 = experiment: Cytotoxicity against human MDA-MB-468 cells; assay type: cell-based; procedure, shortened: as §2
RXF 393 = experiment: Anticancer activity against human RXF393 cells after 48 hrs by sulforhodamine B assay; assay type: functional; settings: RXF 393, 48 h; procedure, shortened: as §1
RPMI-8226 [7] = experiment: Cytotoxicity against human RPMI8226 cells; assay type: cell-based; procedure, shortened: as §2
BT-549 [8] = experiment: Cytotoxicity against human BT549 cells; assay type: cell-based; procedure, shortened: as §2
SK-MEL-5 = experiment: Cytotoxicity against human SK-MEL-5 cells; assay type: cell-based; procedure, shortened: as §2
A549 [9] = experiment: Cytotoxicity against human A549 cells; assay type: cell-based; procedure, shortened: as §2
SW-620 [10] = experiment: Cytotoxicity against human SW620 cells; assay type: cell-based; procedure, shortened: as §3
OVCAR-8 = experiment: Cytotoxicity against human OVCAR8 cells; assay type: cell-based; procedure, shortened: as §2
NCI-H460 [11] = experiment: Cytotoxicity against human NCI-H460 cells; assay type: cell-based; procedure, shortened: as §2
A549 [12] = experiment: Anticancer activity against human A549 cells after 48 hrs by sulforhodamine B assay; assay type: functional; settings: A549, 48 h; procedure, shortened: as §1
NCI-H522 = experiment: Anticancer activity against human NCI-H522 cells after 48 hrs by sulforhodamine B assay; assay type: functional; settings: NCI-H522, 48 h; procedure, shortened: as §1
786-0 = experiment: Cytotoxicity against human 786-0 cells; assay type: cell-based; procedure, shortened: as §2
MDA-MB-435 = experiment: Cytotoxicity against human MDA-MB-435 cells; assay type: cell-based; procedure, shortened: as §2
NCI-H460 [13] = experiment: Anticancer activity against human NCI-H460 cells after 48 hrs by sulforhodamine B assay; assay type: functional; settings: NCI-H460, 48 h; procedure, shortened: as §1
SN12C = experiment: Anticancer activity against human SN12C cells after 48 hrs by sulforhodamine B assay; assay type: functional; procedure, shortened: as §1
NCI-H23 = experiment: Anticancer activity against human NCI-H23 cells after 48 hrs by sulforhodamine B assay; assay type: functional; settings: NCI-H23, 48 h; procedure, shortened: as §1
NCI/ADR-RES = experiment: Anticancer activity against human NCI/ADR-RES cells after 48 hrs by sulforhodamine B assay; assay type: functional; procedure, shortened: as §1
MCF7 [14] = experiment: Anticancer activity against human MCF7 cells after 48 hrs by sulforhodamine B assay; assay type: functional; settings: MCF7, 48 h; procedure, shortened: as §1

Cc1ccc(C2=NNC(c3cc(Cc4ccc(O)c(C5CC(c6ccc(C)cc6)=NN5)c4)ccc3O)C2)cc1 (stereo not drawn)
GI50 (HCT-15): 3.64 µM
LC50 (ACHN): > 100 µM
GI50 (RPMI-8226 [1]): 9.89 µM
GI50 (SNB-19 [2]): 6.89 µM
LC50 (LOX IMVI): > 100 µM
LC50 (MCF7 [3]): 71.8 µM
GI50 (CCRF-CEM): 3.85 µM
GI50 (BT-549 [4]): 4.66 µM
GI50 (HCT-116): 4.11 µM
LC50 (Hs-578T): > 100 µM
GI50 (K562): 7.73 µM
LC50 (NCI-H226): > 100 µM
LC50 (HOP-62): > 100 µM
LC50 (SNB-19 [5]): > 100 µM
GI50 (SW-620 [6]): 7.96 µM
LC50 (MDA-MB-468): > 100 µM
GI50 (RXF 393): 4.18 µM
LC50 (RPMI-8226 [7]): > 100 µM
LC50 (BT-549 [8]): > 100 µM
LC50 (SK-MEL-5): 31.7 µM
LC50 (A549 [9]): > 100 µM
LC50 (SW-620 [10]): > 100 µM
LC50 (OVCAR-8): > 100 µM
LC50 (NCI-H460 [11]): > 100 µM
GI50 (A549 [12]): 6.84 µM
GI50 (NCI-H522): 3.64 µM
LC50 (786-0): > 100 µM
LC50 (MDA-MB-435): > 100 µM
GI50 (NCI-H460 [13]): 4.88 µM
GI50 (SN12C): 8.84 µM
GI50 (NCI-H23): 5.3 µM
GI50 (NCI/ADR-RES): 7.39 µM
GI50 (MCF7 [14]): 3.3 µM
